# NPY Y1 blocker – blocks the human neuropeptide Y Y1 receptor. P25929. HEK293-CNG Y1 cells, membrane potential fluorescence; NPY at EC95, then isoproterenol. inhibition, % at 3.6 µM. actives 1% (n = 200,000);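 active = inhibition above the campaign mean inhibition of all tested compounds plus 3 SD, cut at about 20% in these data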
#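 Material: HEK293 cells with Y1 receptor plus CNG channel; times: compound incubation 1 h at room temperature, readout 45 min post-stimulation; signal: fluorescence, membrane potential probe; read-out basis: fluorescence ratio normalized to % inhibition between controls; benchmarks: full-block control isoproterenol-only wells, zero-block control NPY plus isoproterenol wells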
# S1P4 agonist – agonists of human S1P4 receptor; actives 0.35% (n = 220,000); activation, % at 4.98 µM; S1P4-expressing cell line, agonist reporter assay; O95977; in the data active = activation above about 11%
# S1P4 antagonist – antagonists of human S1P4 receptor | O95977 | S1P4-expressing cells, antagonist mode, reporter read-out | inhibition, % at 4.98 µM | actives 0.26% (n = 220,000); in the data active = inhibition above about 29%
# NPY Y2 blocker – NPY-Y2 (human) receptor antagonism; NPY-Y2 expressing cells, antagonist mode; inhibition, % at 2.7 µM; actives 0.99% (n = 140,000); in the data active = inhibition above about 17%
# Target sequence (P49146 whole entry, looked up): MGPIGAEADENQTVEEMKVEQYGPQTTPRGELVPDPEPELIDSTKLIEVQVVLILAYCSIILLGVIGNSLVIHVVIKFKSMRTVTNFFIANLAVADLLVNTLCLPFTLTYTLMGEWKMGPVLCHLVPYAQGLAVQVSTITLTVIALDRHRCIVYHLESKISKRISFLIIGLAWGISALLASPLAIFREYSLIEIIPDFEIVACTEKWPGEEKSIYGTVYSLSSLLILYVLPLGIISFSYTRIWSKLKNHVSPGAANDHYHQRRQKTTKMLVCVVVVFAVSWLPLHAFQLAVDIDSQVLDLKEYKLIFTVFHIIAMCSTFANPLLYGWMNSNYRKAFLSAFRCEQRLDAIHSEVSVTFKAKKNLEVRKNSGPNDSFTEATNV
# NPY-Y2 PAM-ag – potentiators or agonists of human neuropeptide Y receptor Y2; activation, % at 3.6 µM; AID 1359; actives 0.45% (n = 220,000); cells expressing NPY-Y2, potentiator/agonist read-out; in the data active = activation above about 27%;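 also: cells stimulated with NPY near EC25 plus isoproterenol at EC100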
# NPY-Y1 PAM-ag – potentiates or activates human NPY-Y1 receptor. NPY-Y1 expressing cells, potentiator/agonist activation. activation, % at 3.6 µM. actives 0.37% (n = 220,000); in the data active = activation above about 33%, passing the limit was not always enough;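 also: cells stimulated with NPY at EC10 then isoproterenol at EC100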
# S1P4 agonist cf – confirmation of human S1P4 receptor agonists. shares compounds with S1P4 agonist. AID 1523. actives 7% (n = 740). S1P4 agonist cell-based reporter assay. activation, % at 4.98 µM; in the data active = activation above about 12%
# S1P1 agonist – activates human S1P1, counter-screen for S1P4 agonists; shares compounds with S1P4 agonist; S1P1 agonist cell-based assay, activation; activation, % at 4.98 µM; actives 4% (n = 740); in the data active = activation above about 21%
# Hits are given with their value; – = inactive; · = not tested or not shown. Compounds with a hit are over-represented: about 2.4% of the library has one in this group of screens.
SMILES,NPY Y1 blocker,S1P4 agonist,S1P4 antagonist,NPY Y2 blocker,NPY-Y2 PAM-ag,NPY-Y1 PAM-ag,S1P4 agonist cf,S1P1 agonist
CCOc1ccc(-n2cnnn2)cc1S(=O)(=O)NCCc1ccc(OC)c(OC)c1,–,–,–,–,–,–,·,·
CC(C)C(=O)Nc1ccc(N2CCCC2)cc1,–,–,–,–,–,–,·,·
CN1CCN(CCCNC(=O)c2ccc(/C=C3\Sc4ccccc4N(Cc4ccc(F)cc4)C3=O)cc2)CC1,–,23,–,·,–,–,–,–
O=C(CSc1ncn[nH]1)Nc1ccc(Cl)c(S(=O)(=O)N2CCOCC2)c1,–,–,–,·,–,–,·,·
COc1cc(C#N)c(NC(=S)N2CCOCC2)cc1OC,–,24,–,·,–,–,–,–
Cc1ccc(-c2csc(/C(C#N)=C(\O)CCl)n2)cc1,–,19.5,–,·,–,–,–,–
N#Cc1cnn2ccc(-c3cc(N4CCOCC4)ccc3[N+](=O)[O-])nc12,–,13.9,–,·,–,–,–,–
O=C(N/C=C/n1cnc2cc(C(F)(F)F)ccc21)c1ccccc1,–,–,–,·,–,–,·,·
O=C1CCC([N+](=O)[O-])C(c2ccc3c(c2)OCO3)N1 (configuration not stated),–,114,–,·,–,–,–,–
CCn1c(=O)c2c3c(sc2n2c(=S)[nH]nc12)CCC3,–,23.4,–,–,–,–,–,–
COCn1c(-c2cccc(Br)c2)nc2ccccc21,–,82.2,–,–,–,–,–,–
CN(CC(=O)Nc1ccc(F)cc1[N+](=O)[O-])Cc1ccccc1,–,–,–,·,–,–,·,·
COC(c1ccccc1)c1nnc(CCC(=O)N(C)Cc2cccc(-n3cccn3)c2)o1 (configuration not stated),–,–,–,·,–,–,·,·
Cc1ccccc1OCc1nc(-c2ccccc2)no1,–,–,–,–,–,–,·,·
O=c1cc(-c2ccc([N+](=O)[O-])cc2)c2ccc(O)cc2o1,–,11.9,–,·,–,–,–,–
COc1ccc(S(=O)(=O)N(CC(=O)NC2CC2)c2ccc(C)cc2)cc1,–,–,–,·,–,–,·,·
COc1cc(/C=N/NC(=O)CCC(=O)NCc2ccccc2)cc(OC)c1OC,–,–,–,–,–,–,·,·
Cc1ccc(NC(=O)Cn2cnc3ccccc32)cc1C,–,58,–,·,–,–,–,–
NS(=O)(=O)c1ccc(CCNC(=O)CNS(=O)(=O)c2cccc(Br)c2)cc1,–,–,–,·,–,–,·,·
CCNC(=S)N/N=C/c1cccc(C)c1,–,–,–,–,–,–,·,·
CCC(=O)OCCNc1cc(SCCC(=O)OC)c2nonc2c1[N+](=O)[O-],–,–,–,–,–,–,·,·
CCOc1cc(N2CCOCC2)c(OCC)cc1NC(=O)c1ccc(C)cc1,–,155,–,·,–,–,–,–
Nn1c(SCC(=O)Nc2cccc(F)c2)nnc1C1CCCCC1,–,17.9,–,–,–,–,–,–
Cn1cccc1C(=O)C(=O)Nc1cccc(Cl)c1Cl,–,20.4,–,–,–,–,–,–
O=C(NC(=S)NCC1CCCO1)c1ccco1 (configuration not stated),–,14,–,·,–,–,–,–
SMILES,NPY Y1 blocker,S1P4 agonist,S1P4 antagonist,NPY Y2 blocker,NPY-Y2 PAM-ag,NPY-Y1 PAM-ag,S1P4 agonist cf,S1P1 agonist
CC(=O)Nc1ccc2c(c1)nc(CCN1CCC(C)CC1)n2C,–,–,–,–,–,–,·,·
Cn1c(=O)[nH]c(=O)c2c1nc1n2CCN1Cc1ccccc1,–,–,–,–,–,–,·,·
C=CCn1c(SCC(=O)NCCOC)nnc1-c1cc2c(s1)CCC(CC)C2 (configuration not stated),–,–,–,–,–,–,·,·
CC(=O)NC1C(Oc2ccccc2C)OC2COC(c3ccco3)OC2C1O (configuration not stated),–,–,–,–,–,–,·,·
O=[N+]([O-])c1ccc2nc(-c3ccc(OC(F)F)cc3)cn2c1,–,–,–,·,–,–,·,·
COc1ccc(-c2noc(CSc3nc4sc(C)c(C)c4c(=O)n3-c3ccccc3)n2)cc1,–,21.1,–,–,–,–,–,–
O=C(Nc1ccc(SC(F)(F)F)cc1)c1ccccn1,–,–,–,·,–,–,·,·
COc1ccc2cc(C(=O)NCc3ccco3)c(=O)oc2c1,–,–,–,–,–,–,·,·
COc1ccc(/C=N/NC(=O)c2cc(-c3ccc(C)cc3C)nc3ccccc23)cc1COC(C)=O,–,–,–,–,–,–,·,·
Cn1cnc2cc(NC(=O)c3ccco3)ccc21,–,61.2,–,–,–,–,–,–
COc1ccc(-n2cc(CNCCc3cscn3)c(-c3ccccc3Cl)n2)cc1,–,112.3,–,·,–,–,–,–
COc1ccc(CCN/C=C2/CC(=O)NC2=O)cc1OC,–,16.7,–,–,–,–,–,–
NC(=O)C1CCN(C2CC(=O)N(Cc3cccs3)C2=O)CC1 (configuration not stated),–,28.0,–,–,–,–,–,–
CC(=O)c1cc2ccc(O)cc2oc1=O,·,104.2,–,·,–,–,44.7,66.0
CC(C)(C)c1ccc(OCC(=O)Nc2ccc3c4c(cccc24)C(=O)NC3=O)cc1,–,18.8,–,·,–,–,–,–
COc1cc(C2C(C#N)=C(N)Oc3cc(O)ccc32)cc(OC)c1OC (configuration not stated),–,–,–,–,–,–,·,·
N#Cc1ccc(/C=C\c2nccc3c2[nH]c2ccccc23)cc1,–,13.4,–,·,–,–,–,–
O=[N+]([O-])c1ccc(COc2ccc(-c3[nH]ncc3-c3ccc(Cl)cc3)c(O)c2)cc1,–,114,–,–,–,–,–,–
CCOC(=O)c1sc(NC(=O)Nc2ccc(Cl)cc2)nc1C,–,–,–,–,–,–,·,·
COc1cccc(-c2noc(CCC(=O)NCC3CCCO3)n2)c1 (configuration not stated),–,–,–,·,–,–,·,·
O=c1c2[nH]c3ccccc3c2ncn1CCC1=CCCCC1,–,17.1,–,–,–,–,–,–
CN(C)/C=C(\C=N\OCc1ccc(Cl)cc1Cl)C(=O)Nc1ccc(Cl)c(Cl)c1,–,–,–,–,–,–,·,·
COc1ccccc1CNC(=O)CSc1ccc(-c2ccncc2)nn1,–,29.1,–,·,–,–,–,–
CNCCCOc1cccc(OC(C)C)c1,–,–,–,–,–,–,·,·
N#Cc1c(Cl)c(Cl)c2nnc(-c3ccc(Br)cc3)n2c1Cl,–,–,–,–,–,–,·,·
COCCCNC(=O)C1CCN(C(=O)Nc2ccc(Cl)cc2)CC1,–,60.7,–,–,–,–,–,–
COc1ccc(N2CCN(C(c3ccccc3OC)c3nnnn3C3CCCC3)CC2)cc1 (configuration not stated),–,–,–,–,–,–,·,·
O=C(N/N=C/c1c[nH]c2ccccc12)c1cccc([N+](=O)[O-])c1,–,–,–,–,–,–,·,·

# High-throughput results (PubChem BioAssay)
